The values below come from ChEMBL document CHEMBL1123816, “Synthesis and antidepressant properties of novel 2-substituted 4,5-dihydro-1H-imidazole derivatives” (J Med Chem, 1987).

Experiment [1] deals with Mus musculus. Briefly: Effective dose required to antagonise clonidine-induced antinociception(ACA) in mouse by peroral administration at maximum response 100. The class given is functional.
The species named for experiment [2] is Rattus norvegicus. Briefly: Inhibition of [3H]-dopamine uptake into rat brain synaptosomes in vitro;Values ranges from :18-39. The class given is functional. The essentials:
(§1)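 Male Sprague–Dawley rat (180–240 g) cortex (NE, 5-HT) or striatum (DA) crude P2 synaptosomes in 0.32 M sucrose. Preincubated 5 min at 25 °C with drug in Krebs–Ringer phosphate containing ascorbate, EDTA, nialamide; 0.1 μM final [3H]amine added for 5 min. Stopped by cold saline and GF/B filtration; nonspecific uptake at 4 °C. IC50 with 95% limits computed.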

The nature of experiment [3]: selectivity ratio (Alpha-1[Methoxiamine]/Alpha2[clonidine]. The gist of the method:
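Ratio derived from Schild pA2 values in rat vas deferens: α1 antagonism against methoxamine contractions (24 °C Krebs, three antagonist concentrations) versus α2 antagonism against clonidine inhibition of field-stimulated twitch (33–34 °C, 80 V, 1 ms, 0.15 Hz).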

The species named for experiment [4] is Rattus norvegicus. Briefly: Inhibition of [3H]5-HT uptake into rat brain synaptosomes in vitro Values ranges from: 0.3-0.5. Type of experiment: functional. The essentials: as §1
For experiment [5], the species on record is Rattus norvegicus. The experiment is described as follows: Inhibition of [3H]norepinephrine uptake into rat brain synaptosomes in vitro;Values ranges from :20-180. The class given is functional. The essentials:
as §1

Experiment [6] relates to Mus musculus. The experiment is described as follows: Effective dose required for inhibition of tetrabenazine-induced ptosis in mouse by peroral administration; Values ranges from 12-25. Conditions: po.
The test system of experiment [7] is Rattus norvegicus. The experiment is described as follows: Minimum effective dose required for inhibition of serotonin uptake was determined by PCA method in rat by peroral administration. Type of experiment: functional. Conditions: po, read-out: MED. The gist of the method: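 Fasted male Sprague–Dawley rats (160–200 g) given test compound orally in water (10 mL/kg) 15 min before p-chloroamphetamine 3 mg/kg ip. Forebrain taken 3 h later, extracted in acidified butanol then heptane/0.1 N HCl. Serotonin in aqueous phase measured fluorometrically after o-phthalaldehyde condensation (excitation 360 nm). Minimum effective dose reported.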

Experiment [8] concerns the target T1, Adrenergic receptor alpha-2 (Rattus norvegicus, UniProt P22086+P19328+P22909).
T1 sequence (P22086 whole entry): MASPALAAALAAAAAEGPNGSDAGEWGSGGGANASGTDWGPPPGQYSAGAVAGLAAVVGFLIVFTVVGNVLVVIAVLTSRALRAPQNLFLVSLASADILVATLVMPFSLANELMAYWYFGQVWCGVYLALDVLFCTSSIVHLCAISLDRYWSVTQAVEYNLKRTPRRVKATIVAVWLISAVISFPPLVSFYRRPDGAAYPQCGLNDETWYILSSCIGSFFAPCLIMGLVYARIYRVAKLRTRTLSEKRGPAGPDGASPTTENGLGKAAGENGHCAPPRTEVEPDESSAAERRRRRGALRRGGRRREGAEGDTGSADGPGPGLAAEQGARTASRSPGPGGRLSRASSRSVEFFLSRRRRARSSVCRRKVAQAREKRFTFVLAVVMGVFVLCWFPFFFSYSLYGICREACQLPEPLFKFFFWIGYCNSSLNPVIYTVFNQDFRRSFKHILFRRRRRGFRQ
T1 sequence (P19328 whole entry): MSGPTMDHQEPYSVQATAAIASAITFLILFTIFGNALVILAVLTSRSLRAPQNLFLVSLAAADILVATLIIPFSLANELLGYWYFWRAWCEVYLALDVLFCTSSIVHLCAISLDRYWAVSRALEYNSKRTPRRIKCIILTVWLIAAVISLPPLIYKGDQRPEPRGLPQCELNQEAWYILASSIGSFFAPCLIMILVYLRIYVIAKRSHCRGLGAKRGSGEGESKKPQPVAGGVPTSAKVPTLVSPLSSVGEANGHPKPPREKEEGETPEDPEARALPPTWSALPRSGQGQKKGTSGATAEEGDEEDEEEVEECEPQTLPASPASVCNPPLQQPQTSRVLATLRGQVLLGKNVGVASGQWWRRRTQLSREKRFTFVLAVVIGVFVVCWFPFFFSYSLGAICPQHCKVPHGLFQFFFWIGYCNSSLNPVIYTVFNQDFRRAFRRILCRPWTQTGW
T1 sequence (P22909 whole entry): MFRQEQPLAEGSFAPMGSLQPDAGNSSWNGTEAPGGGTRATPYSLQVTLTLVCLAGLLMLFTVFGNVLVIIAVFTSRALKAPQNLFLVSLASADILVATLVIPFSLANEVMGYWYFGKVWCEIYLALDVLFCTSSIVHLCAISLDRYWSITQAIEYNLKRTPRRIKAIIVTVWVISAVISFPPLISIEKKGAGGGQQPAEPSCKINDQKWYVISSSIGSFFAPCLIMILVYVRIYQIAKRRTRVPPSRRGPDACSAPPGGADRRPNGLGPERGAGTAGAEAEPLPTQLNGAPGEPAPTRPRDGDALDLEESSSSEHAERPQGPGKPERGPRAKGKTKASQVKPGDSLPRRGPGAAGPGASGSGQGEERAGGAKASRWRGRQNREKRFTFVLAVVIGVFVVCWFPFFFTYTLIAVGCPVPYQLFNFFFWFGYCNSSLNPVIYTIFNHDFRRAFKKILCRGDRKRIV
The experiment is described as follows: Ability to displace [3H]clonidine from alpha-2 adrenergic receptor in rat brain homogenates in vitro. The class given is tissue-based. The essentials: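 Rat cerebral cortex homogenized in 50 mM Tris pH 7.7, washed twice by centrifugation at 48000g, resuspended in 50 volumes. Membranes incubated with 0.4 nM [3H]clonidine plus varied test concentrations, 30 min at 25 °C. Nonspecific binding defined with 1 μM unlabeled clonidine. GF/B filtration, scintillation counting. Run in triplicate; logit plot IC50 converted to apparent Ki (Cheng–Prusoff).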

The species entered for experiment [9] is Rattus norvegicus. The experiment is described as follows: Inhibition of [3H]5-HT uptake into rat brain synaptosomes in vitro;Value ranges from:0.2-0.8. The class given is functional. The gist of the method: as §1
For experiment [10], the species on record is Rattus norvegicus. The experiment is described as follows: Inhibition of [3H]norepinephrine uptake into rat brain synaptosomes in vitro;Value ranges from:1.9-4.4. The class given is functional. The essentials:
as §1

For experiment [11], the species on record is Rattus norvegicus. The experiment is described as follows: Inhibition of [3H]dopamine uptake into rat brain synaptosomes in vitro;Value ranges from:2.5-4.5. The class given is functional. The essentials: as §1
The subject of experiment [12] is Mus musculus. The experiment is described as follows: Effective dose required to antagonise clonidine-induced antinociception(ACA) in mouse by peroral administration;Values ranges from: 15-86. The class given is functional. The note with it: po.
Experiment [13] concerns Mus musculus. Briefly: Effective dose required for inhibition of tetrabenazine-induced ptosis in mouse by peroral administration at maximum response 30. The class given is functional.

Usually Inhibition stands for the drop in the measured response relative to a control, in per cent. The low end stands for a weak effect, the high end for a strong effect. The term IC50 denotes the concentration at which inhibition is half-maximal. Higher therefore signals a need for much substance. Broadly, the ED50 is the dose at which the effect has come halfway, by size or by number of responders. Low values mean an effect at a small dose, high ones a need for a large dose. A word on the Ki: it is a dissociation constant, usually derived from enzyme kinetics or from competition with a known ligand. Read a high Ki as lower affinity. Molecule `CC1=C(CC2=NCCN2)CCc2ccccc21.Cl` showed an Inhibition in the experiment with Mus musculus [1] of 50%. In addition, the figures for the IC50 in the experiment filed under Rattus norvegicus [2], in the experiment filed under Rattus norvegicus [4] and in the experiment listed under Rattus norvegicus [5] were 26000 nM, 400 nM and 60000 nM, respectively. The Selectivity ratio in [3] turned out to be 1.3. In the experiment with Mus musculus [6], this molecule gave an ED50 of 18 mg/kg. The minimal effective dose in the experiment with Rattus norvegicus [7] is 30 mg/kg. This molecule returned a Ki in [8] of 12 nM.

In the case of `C1=C(CC2=NCCN2)CCc2ccccc21.Cl` [NAPAMEZOLE HYDROCHLORIDE], the results for the IC50 in the experiment listed under Rattus norvegicus [9], in the experiment listed under Rattus norvegicus [10] and in the experiment listed under Rattus norvegicus [11] were 400 nM, 2900 nM and 3300 nM, respectively. Also, the Ratio in experiment [3] turned out to be 7.8. It took a dose of 36 mg/kg to reach the 50% effect level in the experiment on Mus musculus [12] (ED50). The same molecule gave an Inhibition in the experiment on Mus musculus [13] of 35%. Moreover, in the experiment on Rattus norvegicus [7], the minimal effective dose was 30 mg/kg. Further, in experiment [8], the Ki came to 23 nM.
